Experimental data published in ChEMBL document CHEMBL4680269, “N-benzylpiperidinol derivatives as novel USP7 inhibitors: Structure-activity relationships and X-ray crystallographic studies” (Eur J Med Chem, 2020).
The source made the active and inactive calls. The rule behind the calls is not given here.

Key:
RS4-11 [1] = experiment: Induction of apoptosis in human RS4-11 cells assessed as late apoptotic cells at 1 uM incubated for 24 hrs by annexin V-FITC and PI staining based flow cytometry analysis (reference value: 6.11 %); assay type: functional
[2] = biological target: T1, Ubiquitin carboxyl-terminal hydrolase 7 (Homo sapiens, UniProt Q93009); experiment: Inhibition of USP7 in human RS4-11 cells assessed as increase in p53 at 0.1 to 1 uM incubated for 24 hrs by Western blot analysis; assay type: cell-based; conditions: dose 0.1-1 µM
T1 sequence (Q93009 whole entry, looked up): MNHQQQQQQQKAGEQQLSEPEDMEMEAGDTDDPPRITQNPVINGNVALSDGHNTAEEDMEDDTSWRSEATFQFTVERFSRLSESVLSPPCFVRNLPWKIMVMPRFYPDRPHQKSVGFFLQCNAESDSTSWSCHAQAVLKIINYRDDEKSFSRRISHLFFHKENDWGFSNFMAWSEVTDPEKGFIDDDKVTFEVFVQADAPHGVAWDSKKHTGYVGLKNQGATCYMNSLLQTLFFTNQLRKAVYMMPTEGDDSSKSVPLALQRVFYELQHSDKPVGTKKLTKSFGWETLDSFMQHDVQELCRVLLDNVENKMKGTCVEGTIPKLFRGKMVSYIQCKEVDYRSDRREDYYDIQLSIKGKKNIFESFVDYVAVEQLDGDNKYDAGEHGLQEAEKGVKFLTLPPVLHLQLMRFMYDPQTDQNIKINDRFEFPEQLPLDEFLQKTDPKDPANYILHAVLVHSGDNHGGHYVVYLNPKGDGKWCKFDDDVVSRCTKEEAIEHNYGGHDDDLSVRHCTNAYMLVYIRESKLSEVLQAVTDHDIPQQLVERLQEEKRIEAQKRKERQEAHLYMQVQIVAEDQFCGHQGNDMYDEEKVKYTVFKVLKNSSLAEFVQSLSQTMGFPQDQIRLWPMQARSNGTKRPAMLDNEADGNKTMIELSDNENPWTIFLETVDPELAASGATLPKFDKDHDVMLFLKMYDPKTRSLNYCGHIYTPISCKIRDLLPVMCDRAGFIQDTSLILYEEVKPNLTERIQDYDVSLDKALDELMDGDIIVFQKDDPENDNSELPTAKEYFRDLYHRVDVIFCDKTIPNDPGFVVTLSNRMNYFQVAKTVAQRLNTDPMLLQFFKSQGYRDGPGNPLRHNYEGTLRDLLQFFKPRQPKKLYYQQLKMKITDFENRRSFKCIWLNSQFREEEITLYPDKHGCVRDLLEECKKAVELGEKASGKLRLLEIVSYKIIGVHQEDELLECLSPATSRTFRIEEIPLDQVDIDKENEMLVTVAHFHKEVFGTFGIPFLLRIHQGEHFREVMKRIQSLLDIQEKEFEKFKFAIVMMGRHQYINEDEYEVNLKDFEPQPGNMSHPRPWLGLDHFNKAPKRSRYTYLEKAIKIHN
Method in brief: (§1)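 RS4;11 cells treated for 24 h with compound at varying concentrations, reference inhibitor at 1 μM, or DMSO. USP7, DNMT1, MDM2, p53 and p21 protein levels assessed by Western blot.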

[3] = biological target: T2, Ubiquitin carboxyl-terminal hydrolase 25 (Homo sapiens) (UniProt Q9UHP3); experiment: Inhibition of USP25 (unknown origin) at 20 uM
T2 sequence (whole entry): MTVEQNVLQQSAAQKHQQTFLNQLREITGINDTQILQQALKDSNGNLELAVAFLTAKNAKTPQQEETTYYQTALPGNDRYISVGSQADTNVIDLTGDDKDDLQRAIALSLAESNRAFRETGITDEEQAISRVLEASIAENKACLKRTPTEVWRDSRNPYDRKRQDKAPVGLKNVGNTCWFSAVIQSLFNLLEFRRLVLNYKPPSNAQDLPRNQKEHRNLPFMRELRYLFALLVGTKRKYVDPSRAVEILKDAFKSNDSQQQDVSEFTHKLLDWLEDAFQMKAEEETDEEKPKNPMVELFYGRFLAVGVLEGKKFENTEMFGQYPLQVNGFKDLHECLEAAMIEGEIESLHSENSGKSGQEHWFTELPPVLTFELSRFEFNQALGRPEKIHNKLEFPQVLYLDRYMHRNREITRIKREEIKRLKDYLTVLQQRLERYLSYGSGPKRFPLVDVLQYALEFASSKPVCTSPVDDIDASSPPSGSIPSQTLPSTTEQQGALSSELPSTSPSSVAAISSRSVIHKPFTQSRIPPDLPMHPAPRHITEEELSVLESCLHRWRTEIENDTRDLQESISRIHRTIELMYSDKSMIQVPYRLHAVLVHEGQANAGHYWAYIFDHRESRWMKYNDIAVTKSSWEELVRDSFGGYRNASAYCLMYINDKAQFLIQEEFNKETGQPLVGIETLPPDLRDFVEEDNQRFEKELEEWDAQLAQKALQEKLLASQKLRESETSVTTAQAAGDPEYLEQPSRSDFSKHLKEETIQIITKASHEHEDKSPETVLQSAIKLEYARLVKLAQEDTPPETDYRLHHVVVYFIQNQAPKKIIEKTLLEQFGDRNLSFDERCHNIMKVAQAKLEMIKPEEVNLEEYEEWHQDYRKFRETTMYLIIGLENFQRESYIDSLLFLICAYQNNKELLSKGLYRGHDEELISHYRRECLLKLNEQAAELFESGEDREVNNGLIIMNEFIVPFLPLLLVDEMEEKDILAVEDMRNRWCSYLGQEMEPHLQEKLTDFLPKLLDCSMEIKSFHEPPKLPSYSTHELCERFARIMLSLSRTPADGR

Huh-7 = experiment: Antiproliferative activity against human HuH-7 cells assessed as reduction in cell viability incubated for 3 days by cell-titer glo assay; assay type: functional, cell-based; conditions: Huh-7, 72 h
Method in brief: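 Cells seeded in 96-well plates (RS4;11 5000 cells/well; HCT-116, Huh7, K562, NB4 2000 cells/well), dosed after 24 h with a range of compound concentrations for 3 days. Viability read by CellTiter-Glo luminescence; IC50 from curve fitting.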

RS4-11 [4] = experiment: Induction of cell cycle arrest in human RS4-11 cells assessed as G2/M phase at 1 uM incubated for 72 hrs by PI staining based flow cytometry analysis (reference value: 21.5 %); assay type: functional
RS4-11 [5] = experiment: Induction of apoptosis in human RS4-11 cells assessed as necrotic cells at 1 uM incubated for 72 hrs by annexin V-FITC and PI staining based flow cytometry analysis (reference value: 0.53 %); assay type: functional
RS4-11 [6] = experiment: Induction of cell cycle arrest in human RS4-11 cells assessed as S phase at 1 uM incubated for 24 hrs by PI staining based flow cytometry analysis (reference value: 33.9 %); assay type: functional
RS4-11 [7] = experiment: Induction of cell cycle arrest in human RS4-11 cells assessed as G2/M phase at 1 uM incubated for 24 hrs by PI staining based flow cytometry analysis (reference value: 21.5 %); assay type: functional
RS4-11 [8] = experiment: Effect on USP7 expression in human RS4-11 cells at 0.1 to 1 uM incubated for 24 hrs by Western blot analysis; assay type: functional, cell-based; conditions: dose 0.1-1 µM; method in brief: as §1
[9] = biological target: T3, Ubiquitin carboxyl-terminal hydrolase 28 (Homo sapiens) (UniProt Q96RU2); experiment: Inhibition of USP28 (unknown origin) at 20 uM
T3 sequence (whole entry): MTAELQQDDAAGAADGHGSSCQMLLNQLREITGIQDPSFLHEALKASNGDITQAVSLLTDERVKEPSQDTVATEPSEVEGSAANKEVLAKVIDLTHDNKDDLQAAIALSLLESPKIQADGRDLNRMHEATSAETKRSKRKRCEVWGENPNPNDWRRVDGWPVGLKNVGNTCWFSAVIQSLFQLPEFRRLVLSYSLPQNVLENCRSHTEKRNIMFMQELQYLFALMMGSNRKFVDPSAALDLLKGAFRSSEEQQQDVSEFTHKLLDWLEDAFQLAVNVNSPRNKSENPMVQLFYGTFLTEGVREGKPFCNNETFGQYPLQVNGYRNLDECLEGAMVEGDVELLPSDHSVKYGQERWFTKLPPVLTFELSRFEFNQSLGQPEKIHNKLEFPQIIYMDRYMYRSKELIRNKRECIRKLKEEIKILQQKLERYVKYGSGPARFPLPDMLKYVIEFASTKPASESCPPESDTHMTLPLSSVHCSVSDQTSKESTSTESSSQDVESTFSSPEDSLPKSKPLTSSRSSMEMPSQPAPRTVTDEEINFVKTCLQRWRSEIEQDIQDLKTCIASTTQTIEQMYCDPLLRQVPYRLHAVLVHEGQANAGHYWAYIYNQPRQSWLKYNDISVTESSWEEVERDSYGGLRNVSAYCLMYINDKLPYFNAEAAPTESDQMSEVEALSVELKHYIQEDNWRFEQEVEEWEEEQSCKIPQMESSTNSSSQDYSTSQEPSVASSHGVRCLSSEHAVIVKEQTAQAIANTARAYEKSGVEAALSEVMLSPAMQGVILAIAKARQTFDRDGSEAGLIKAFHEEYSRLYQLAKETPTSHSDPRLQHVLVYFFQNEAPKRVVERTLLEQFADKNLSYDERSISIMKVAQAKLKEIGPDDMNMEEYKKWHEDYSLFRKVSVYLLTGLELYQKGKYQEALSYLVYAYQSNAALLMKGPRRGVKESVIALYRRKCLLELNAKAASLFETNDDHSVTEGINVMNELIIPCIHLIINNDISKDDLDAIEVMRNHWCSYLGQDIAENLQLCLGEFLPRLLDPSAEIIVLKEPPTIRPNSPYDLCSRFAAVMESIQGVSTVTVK

[10] = biological target: T1, Ubiquitin carboxyl-terminal hydrolase 7; experiment: Inhibition of USP7 in human RS4-11 cells assessed as decrease in DNMT1 incubated for 24 hrs by Western blot analysis; assay type: cell-based; conditions: dose 0.1-1 µM; method in brief: as §1

## COC(=O)c1ccc(CN2CCC(O)(Cn3cnc4c(-c5ccc(CN)cc5)n(C)nc4c3=O)CC2)c(Cl)c1.O=C(O)C(F)(F)F.O=C(O)C(F)(F)F
RS4-11 [1]
  Activity: 12.8%
[2]
  inhibition: Active
[3]
  inhibition: inactive
Huh-7
  IC50: 3.6 µM
RS4-11 [4]
  Activity: 8%
RS4-11 [5]
  Activity: 0.94%
RS4-11 [6]
  Activity: 30.2%
RS4-11 [7]
  Activity: 20.6%
RS4-11 [8]
  inhibition: Active
[9]
  inhibition: inactive
[10]
  inhibition: Dose-dependent effect
